Assay outcomes: PubChem, several laboratories
Rows were chosen to be rich in hits. Some 4.7% of all compounds tested hit in one or more screens of this group.
ADAM10 inh: inhibits human ADAM10; O14672; recombinant ADAM10, EDANS/DABCYL FRET peptide cleavage, 3 h; inhibition, % at 7 µM; 370,000 compounds, 0.62% hits; AID 720582;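 active means inhibition above a per-campaign cutoff equal to the mean of compounds falling between control-based bounds plus 3 SD, cut at about 20% in these data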;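 further: 0% = DMSO wells while the 100% control is not disclosed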
MPTP inh: permeability transition pore inhibition; isolated mouse mitochondria, Ca2+ swelling absorbance, 30 min; inhibition, % at 10 µM; 360,000 compounds, 1.4% hits;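 active means inhibition of 50% or more, scaled per plate between neutral and stimulator controls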;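 further: 0% = DMSO wells given calcium and 100% = 1 mM EGTA wells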
ADAM17 inh: ADAM17 inhibition, QFRET primary screen | P78536 | recombinant ADAM17, EDANS/DABCYL FRET peptide cleavage | inhibition, % at 6.95 µM | 370,000 compounds, 0.83% hits | AID 720648;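 active means inhibition above the mean of compounds lying between control limits plus 3 SD, set per campaign, cut at about 8.5% in these data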;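 further: 0% = DMSO-only wells as the low control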
Target sequence (P78536 215-824 limits assumed): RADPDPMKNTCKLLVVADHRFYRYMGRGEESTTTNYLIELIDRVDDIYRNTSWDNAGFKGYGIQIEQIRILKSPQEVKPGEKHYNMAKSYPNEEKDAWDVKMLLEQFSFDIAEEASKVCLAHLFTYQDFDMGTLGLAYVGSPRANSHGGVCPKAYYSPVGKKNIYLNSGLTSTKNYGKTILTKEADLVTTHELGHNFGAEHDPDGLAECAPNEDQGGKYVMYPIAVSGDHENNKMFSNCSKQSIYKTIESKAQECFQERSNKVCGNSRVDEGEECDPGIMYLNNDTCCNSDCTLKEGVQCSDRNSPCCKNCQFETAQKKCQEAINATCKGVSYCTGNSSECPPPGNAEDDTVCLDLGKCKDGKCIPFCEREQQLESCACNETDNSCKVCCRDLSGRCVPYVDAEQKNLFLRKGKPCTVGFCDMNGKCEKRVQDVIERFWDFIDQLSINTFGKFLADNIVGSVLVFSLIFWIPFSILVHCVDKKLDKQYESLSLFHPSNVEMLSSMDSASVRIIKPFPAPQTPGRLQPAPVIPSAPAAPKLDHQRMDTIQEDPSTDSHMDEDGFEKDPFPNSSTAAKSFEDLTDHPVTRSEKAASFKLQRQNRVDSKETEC
SKN-1 block: blocks SKN-1 activity in C. elegans | 360,000 compounds, 0.49% hits | AID 624304 | inhibition, % at 21.8 µM | C. elegans VP596 Pgst-4::GFP/RFP ratio, acrylamide-induced, 24 h;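 active means interference check ratio from 0.5 to 1.5 plus GFP to RFP signal ratio inhibition reaching or exceeding a fixed threshold, cut at about 30% in these data, passing the limit was not always enough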
GRIN3A LBD mod: NR3A (human) ligand-binding domain modulation | Tm shift relative to glycine control, % at 25 µM | 340,000 compounds, 2.5% hits | NR3A LBD differential scanning fluorimetry, Tm shift; 0% = protein alone, 100% = glycine-bound protein;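 active means melting temperature shift of at least 10% of the positive control shift, at one fixed dose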
MT1-MMP act inh: blocks activation of human MT1-MMP | HT1080 RFP-PRO-GFP cells, GFP/RFP ratio fluorescence, overnight; percent of plate control window, DMSO zero | GFP/RFP ratio change, % at 20 µM | 360,000 compounds, 0.061% hits | AID 651647;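 active means GFP/RFP ratio change of at least 30% with cell ATP level not reduced by more than half and red fluorescence within 50% of control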
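Assay system: HT1080 cells carrying an RFP-PRO-GFP reporter | Dosing: Single dose of 20 µM compound, 1% DMSO final | Incubation: Cells overnight before dosing, compound overnight, 37 °C, 5% CO2 | Evaluation: GFP/RFP fluorescence ratio | Control set: DMSO and RFP-L50D-GFP cell wells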
Rh123 counter: Rhodamine 123 counter-screen of mitochondrial pore hits; shares compounds with MPTP inh; isolated mitochondria, membrane potential, Rhodamine 123 fluorescence; inhibition, % at 10 µM; 5,000 compounds, 78% hits; in the data active means inhibition above about 22%;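 further: 0% = DMSO vehicle and 100% = positive control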
MPTP abs DR: dose response confirmation of mitochondrial permeability transition pore inhibitors; shares compounds with MPTP inh; isolated mitochondria swelling, absorbance; IC50, µM; 780 compounds, 58% hits; AID 651561; in the data active means IC50 below about 20 µM
MPTP cs DR: MPTP inhibitor counter-screen activity, dose response; shares compounds with MPTP inh; IC50, µM; 780 compounds, 49% hits; isolated mitochondria counterscreen, fluorescence read-out; in the data active means IC50 below about 80 µM
Starred values were filed as active, the others as inactive; i = inactive; x = no result shown.

SMILES	ADAM10 inh	MPTP inh	ADAM17 inh	SKN-1 block	GRIN3A LBD mod	MT1-MMP act inh	Rh123 counter	others
CC(C)=CC(=O)OCC(=O)NC(=O)NC(C)(C)C	9	-1	3	-16	1	4	x
Cc1cc(Cl)ccc1Oc1ccccc1C(=O)CC#N	8	66*	-1	4	-2	-2	75*
C/C(Cl)=C\Cn1c(NCCc2ccccc2)nc2c1c(=O)n(C)c(=O)n2C	-6	54*	-4	9	-1	-7	83*
Cc1ccc(OCC(=O)N2CCN(c3nnc(-c4ccc(C)cc4)c4ccccc34)CC2)cc1	-6	84*	-3	-9	-12	-5	22*
CC1CCc2nc(NC(=O)CN3CCN(Cc4ccc5c(c4)OCO5)CC3)sc2C1 (configuration not stated)	4	56*	0	-1	-1	0	7	MPTP abs DR=i;MPTP cs DR=46*
COc1ccc(C(=O)/C=C/Nc2ccc(S(=O)(=O)Nc3cccc(C(C)=O)c3)cc2)cc1	-9	97*	-1	7	13*	-7	84*
Cc1cc(C)c(NC2=NS(=O)(=O)c3ccccc32)c(C)c1	6	0	-1	-11	1	1	x
COC(=O)c1ccc(CN2CCCC(C(=O)Nc3cccc(-n4cccn4)c3)C2)cc1 (configuration not stated)	-1	-1	0	6	1	1	x
N=c1sccn1CC(=O)Nc1cccc(Oc2ccccc2)c1	7	92*	-2	-16	1	-6	-1	MPTP abs DR=4.9*;MPTP cs DR=>80
O=C(Nc1cc(Cl)cc2c1-c1ccc(Cl)cc1C2O)C(Cl)Cl (configuration not stated)	-1	93*	2	-7	3	3	76*
Cc1c(/N=C(\[O-])Nc2ccc(Br)cc2)sn[n+]1C	6	3	1	13	6	1	x
CSc1nc2ccc(NS(=O)(=O)c3ccc(CNC(C)=O)cc3)cc2s1	-12	0	-5	0	5	-1	x
CCSc1nsc(NC(=O)Nc2ccccc2F)n1	9	66*	1	19	-2	2	87*
CN(C)CCCN(C(=O)COc1ccc(Cl)cc1)c1nc2cc3c(cc2s1)OCCO3	-12	87*	-3	10	1	2	-26	MPTP abs DR=4.3*;MPTP cs DR=74*
O=C(c1ccccc1)c1nn(-c2ccccc2)c2nnc(Cc3ccccc3)c(=O)n12	2	8	-3	-16	-3	-3	x
O=C(CN1CCOCC1)N1CCCc2ccccc21	3	-1	1	-2	1	5	x
Cc1n[nH]c(C)c1CCOc1ccc(C(C)C)cc1	6	40	3	3	0	1	x
CCCCc1ccc(-c2csc(/C(C#N)=C\c3ccc(C)o3)n2)cc1	-6	14	-1	8	-1	-23	x
COC(=O)[C@]12CCCCC=C1N(Cc1ccccc1)C(=O)[C@H](CC(=O)N1CCOCC1)C2	2	1	-1	0	x	5	x
N#Cc1ccc(C2=NC(C(F)(F)F)(C(F)(F)F)c3c(n(Cc4ccco4)c(=O)[nH]c3=O)N2)cc1	7	84*	2	-11	12*	-3	84*
Cc1cc(/C(N)=N/OC(=O)Nc2cccc(C(F)(F)F)c2)no1	-3	72*	-3	10	0	3	88*
Cc1c(Cl)cccc1Nc1nc(NCCO)c2ccccc2n1	-14	5	-9	16	-2	6	x
COc1ccc(-c2nc(SC(CC(=O)NCc3ccccc3)c3ccc(OC)c(OC)c3)n[nH]2)cc1 (configuration not stated)	8	1	2	6	2	7	x
Cc1cccc(Nc2nc(-c3c(C)nc4ccccn34)cs2)c1	-13	86*	-6	6	-7	-10	76*
COc1cc(C(=O)N(Cc2ccc(C)o2)C2CCS(=O)(=O)C2)cc(OC)c1OC (configuration not stated)	-7	-3	0	8	-2	-1	x
